Test results: ChEMBL document CHEMBL4052643, “Development of molecular tools based on the dopamine D3 receptor ligand FAUC 329 showing inhibiting effects on drug and food maintained behavior” (Bioorg Med Chem, 2017)
Activity calls are given as the source filed them. The calls are words filed in the database; no cut-off is given here.

Experiments:
D(1B) dopamine receptor = D(1B) dopamine receptor (Homo sapiens, UniProt P21918); assay: Displacement of […] from human D5 receptor expressed in HEK293T cell membranes; set-up: species or system HEK-293T
Chain of D(1B) dopamine receptor (P21918 whole entry): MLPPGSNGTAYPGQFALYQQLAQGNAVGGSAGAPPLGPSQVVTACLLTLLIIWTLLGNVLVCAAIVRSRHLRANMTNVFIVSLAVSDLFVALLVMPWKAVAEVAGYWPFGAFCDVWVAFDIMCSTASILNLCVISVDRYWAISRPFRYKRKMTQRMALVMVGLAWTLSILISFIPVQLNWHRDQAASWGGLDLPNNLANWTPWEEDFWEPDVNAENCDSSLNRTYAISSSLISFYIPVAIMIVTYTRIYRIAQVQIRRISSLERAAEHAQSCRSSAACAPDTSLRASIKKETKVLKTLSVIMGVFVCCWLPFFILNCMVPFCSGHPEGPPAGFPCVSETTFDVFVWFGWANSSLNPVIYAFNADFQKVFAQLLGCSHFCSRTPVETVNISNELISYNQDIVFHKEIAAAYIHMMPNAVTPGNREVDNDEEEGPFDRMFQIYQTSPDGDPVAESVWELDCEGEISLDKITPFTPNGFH

[1] = Displacement of […] from porcine cerebral cortex 5-HT1A receptor; set-up: species or system Sus scrofa
D(1A) dopamine receptor = D(1A) dopamine receptor (Homo sapiens, UniProt P21728); assay: Displacement of […] from human D1 receptor expressed in HEK293T cell membranes; set-up: species or system HEK-293T
Chain of D(1A) dopamine receptor (P21728 whole entry): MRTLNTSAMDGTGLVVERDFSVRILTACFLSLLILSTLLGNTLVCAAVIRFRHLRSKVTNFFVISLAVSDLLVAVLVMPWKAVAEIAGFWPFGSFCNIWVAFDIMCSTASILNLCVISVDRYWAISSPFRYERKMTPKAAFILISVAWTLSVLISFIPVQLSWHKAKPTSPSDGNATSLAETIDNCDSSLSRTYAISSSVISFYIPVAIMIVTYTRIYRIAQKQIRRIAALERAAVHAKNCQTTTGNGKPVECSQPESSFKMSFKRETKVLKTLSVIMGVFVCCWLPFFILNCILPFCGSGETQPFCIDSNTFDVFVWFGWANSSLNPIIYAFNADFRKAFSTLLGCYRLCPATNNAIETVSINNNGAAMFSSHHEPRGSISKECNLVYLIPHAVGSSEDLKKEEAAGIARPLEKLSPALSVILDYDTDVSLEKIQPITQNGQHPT

D(2) dopamine receptor [2] = biological target: T1, D(2) dopamine receptor (Homo sapiens, UniProt P14416); assay: Displacement of [3H]spiperone from human D2-short receptor expressed in CHO cell membranes
T1 sequence (P14416 whole entry): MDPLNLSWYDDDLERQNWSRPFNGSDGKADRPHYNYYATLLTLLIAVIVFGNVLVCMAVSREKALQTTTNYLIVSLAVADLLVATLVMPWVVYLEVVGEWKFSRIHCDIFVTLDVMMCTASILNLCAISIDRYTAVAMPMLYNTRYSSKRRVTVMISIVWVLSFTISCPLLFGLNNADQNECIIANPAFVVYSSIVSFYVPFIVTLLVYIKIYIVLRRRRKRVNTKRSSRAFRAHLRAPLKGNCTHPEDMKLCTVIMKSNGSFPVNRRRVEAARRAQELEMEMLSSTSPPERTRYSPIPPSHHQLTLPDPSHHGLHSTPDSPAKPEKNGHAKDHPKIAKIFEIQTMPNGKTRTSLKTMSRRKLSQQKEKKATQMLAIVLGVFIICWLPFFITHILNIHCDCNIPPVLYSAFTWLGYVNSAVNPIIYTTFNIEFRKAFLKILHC

D(2) dopamine receptor [3] = biological target: T1, D(2) dopamine receptor; assay: Displacement of [3H]spiperone from human D2-long receptor expressed in CHO cell membranes
D(4) dopamine receptor = biological target: T2, D(4) dopamine receptor (Homo sapiens, UniProt P21917); assay: Displacement of [3H]spiperone from human D4 receptor expressed in CHO cell membranes
T2 sequence (P21917 whole entry): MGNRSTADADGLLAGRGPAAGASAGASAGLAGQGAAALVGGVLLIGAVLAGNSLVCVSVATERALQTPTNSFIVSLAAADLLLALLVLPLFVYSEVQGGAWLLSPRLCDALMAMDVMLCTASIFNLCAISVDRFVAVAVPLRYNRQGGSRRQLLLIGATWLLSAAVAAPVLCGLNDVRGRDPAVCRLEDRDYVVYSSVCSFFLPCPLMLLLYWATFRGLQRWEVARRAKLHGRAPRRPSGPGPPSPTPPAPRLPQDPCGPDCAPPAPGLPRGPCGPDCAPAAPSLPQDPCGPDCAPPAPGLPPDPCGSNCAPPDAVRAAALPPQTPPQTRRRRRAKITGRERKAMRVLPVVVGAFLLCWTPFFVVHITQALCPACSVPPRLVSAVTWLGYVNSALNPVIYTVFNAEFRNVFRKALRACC

[4] = biological target: 5-hydroxytryptamine receptor 2A (Homo sapiens, UniProt P28223); assay: Displacement of [3H]ketanserin from human 5-HT2A receptor expressed in HEK293T cell membranes; set-up: species or system HEK-293T
Chain of 5-hydroxytryptamine receptor 2A (P28223 whole entry): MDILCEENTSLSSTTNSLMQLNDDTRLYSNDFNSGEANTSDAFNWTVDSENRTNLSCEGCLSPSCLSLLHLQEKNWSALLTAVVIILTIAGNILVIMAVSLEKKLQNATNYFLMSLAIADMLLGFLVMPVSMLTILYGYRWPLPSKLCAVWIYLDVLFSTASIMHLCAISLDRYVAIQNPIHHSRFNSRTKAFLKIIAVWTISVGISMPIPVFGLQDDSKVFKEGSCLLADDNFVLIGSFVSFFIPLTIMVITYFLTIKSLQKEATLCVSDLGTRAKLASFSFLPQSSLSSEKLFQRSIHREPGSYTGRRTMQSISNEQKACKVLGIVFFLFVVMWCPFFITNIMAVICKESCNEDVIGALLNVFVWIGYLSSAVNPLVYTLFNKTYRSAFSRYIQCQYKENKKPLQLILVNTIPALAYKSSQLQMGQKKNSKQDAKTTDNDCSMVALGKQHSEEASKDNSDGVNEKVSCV

D(3) dopamine receptor = D(3) dopamine receptor (Homo sapiens, UniProt P35462); assay: Displacement of [3H]spiperone from human D3 receptor expressed in CHO cell membranes
Chain of D(3) dopamine receptor (P35462 whole entry): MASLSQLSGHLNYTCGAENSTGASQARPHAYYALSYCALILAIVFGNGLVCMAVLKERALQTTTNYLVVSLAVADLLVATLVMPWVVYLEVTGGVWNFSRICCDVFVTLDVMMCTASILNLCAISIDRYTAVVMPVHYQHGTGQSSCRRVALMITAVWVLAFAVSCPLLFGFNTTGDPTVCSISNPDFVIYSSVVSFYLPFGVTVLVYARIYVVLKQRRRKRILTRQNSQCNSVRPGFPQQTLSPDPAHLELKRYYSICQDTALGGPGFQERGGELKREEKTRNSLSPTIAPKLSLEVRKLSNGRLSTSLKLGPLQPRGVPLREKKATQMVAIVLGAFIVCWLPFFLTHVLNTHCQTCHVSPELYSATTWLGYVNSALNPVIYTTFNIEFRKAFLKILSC

[5] = biological target: D(3) dopamine receptor (Rattus norvegicus) (UniProt P19020); assay: Displacement of BP897 from D3 receptor in rat brain lateral septum nuclei at 5 MBq after 45 mins by phosphorus imaging based autoradiography; settings: 5 M, tested as the 18F-labelled form
Chain of D(3) dopamine receptor (Rattus norvegicus) (P19020 whole entry): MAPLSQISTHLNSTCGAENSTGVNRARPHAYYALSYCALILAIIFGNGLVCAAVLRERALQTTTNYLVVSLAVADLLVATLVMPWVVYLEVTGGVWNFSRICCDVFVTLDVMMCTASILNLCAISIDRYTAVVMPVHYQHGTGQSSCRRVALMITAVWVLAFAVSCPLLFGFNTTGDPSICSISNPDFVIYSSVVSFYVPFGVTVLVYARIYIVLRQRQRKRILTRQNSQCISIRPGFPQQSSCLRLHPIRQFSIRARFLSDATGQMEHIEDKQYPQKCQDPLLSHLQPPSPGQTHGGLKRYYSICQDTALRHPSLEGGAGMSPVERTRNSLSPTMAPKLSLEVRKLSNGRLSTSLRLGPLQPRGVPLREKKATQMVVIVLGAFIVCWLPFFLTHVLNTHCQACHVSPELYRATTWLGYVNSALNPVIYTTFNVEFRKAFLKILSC

Homo sapiens [6] = organism: Homo sapiens; assay: Selectivity ratio of Ki for human D2-short receptor expressed in CHO cell membranes to Ki for human D3 receptor expressed in CHO cell membranes; assay type: cell-based
[7] = biological target: D(3) dopamine receptor (Rattus norvegicus) (UniProt P19020); assay: Displacement of BP897 from D3 receptor in rat brain striatum at 5 MBq after 45 mins by phosphorus imaging based autoradiography; settings: 5 M, tested as the 18F-labelled form
Homo sapiens [8] = organism: Homo sapiens; assay: Selectivity ratio of Ki for human D2-long receptor expressed in CHO cell membranes to Ki for human D3 receptor expressed in CHO cell membranes; assay type: cell-based
[9] = biological target: D(3) dopamine receptor (Rattus norvegicus) (UniProt P19020); assay: Displacement of BP897 from D3 receptor in rat brain islands of calleja at 5 MBq after 45 mins by phosphorus imaging based autoradiography; settings: 5 M, tested as the 18F-labelled form
[10] = biological target: D(3) dopamine receptor (Rattus norvegicus) (UniProt P19020); assay: Displacement of BP897 from D3 receptor in rat brain cortex at 5 MBq after 45 mins by phosphorus imaging based autoradiography; settings: 5 M, tested as the 18F-labelled form
Rhesus monkey [11] = assay: Reduction in cocaine-maintained responding in monkey at 0.18 to 0.32 mg/kg, im administered as single dose 15 mins prior to self administration of 0.01 to 0.03 mg/kg, iv per injection of cocaine for 100 mins relative to control; assay type: functional, Macaca mulatta; set-up: scale not given: the % may be the effect or the level left
How it was run: (§1)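 Male rhesus monkeys trained to respond for cocaine and food under daily 2 h FR30 sessions. Sessions ran in order: food 1, a 100-min i.v. cocaine (or saline) component, then food 2. Saline pretreatment served as baseline. Values are mean ± S.E.M. of four experiments, with significance by two-tailed t-test (p < 0.05).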

Rhesus monkey [12] = assay: Reduction in cocaine-maintained responding in monkey at 0.18 to 0.32 mg/kg, im administered as single dose 15 mins prior to self administration of 0.003 mg/kg, iv per injection of cocaine for 100 mins relative to control; assay type: functional, Macaca mulatta; set-up: scale not given: the % may be the effect or the level left; how it was run: as §1
Rhesus monkey [13] = assay: Reduction in food reinforcement-maintained behavior in monkey at 0.18 to 0.32 mg/kg, im administered as single dose 15 mins prior to food reinforcement during second component of session relative to control; assay type: functional, Macaca mulatta; set-up: scale not given: the % may be the effect or the level left; how it was run: as §1
Rhesus monkey [14] = assay: Reduction in cocaine-maintained responding in monkey administered im 15 mins prior to self administration of 0.1 mg/kg, iv per injection of cocaine for 100 mins; assay type: functional, organism-based; settings: Macaca mulatta; how it was run: as §1
Rhesus monkey [15] = assay: Reduction in cocaine-maintained responding in monkey at 0.18 to 0.32 mg/kg, im administered as single dose 15 mins prior to self administration of 0.1 mg/kg, iv per injection of cocaine for 100 mins relative to control; assay type: functional, Macaca mulatta; set-up: scale not given: the % may be the effect or the level left; how it was run: as §1
Rhesus monkey [16] = assay: Reduction in food reinforcement-maintained behavior in monkey at 0.18 to 0.32 mg/kg, im administered as single dose 15 mins prior to food reinforcement during first component of session relative to control; assay type: functional, Macaca mulatta; set-up: scale not given: the % may be the effect or the level left; settings: in the assay text read “0.32 mg/kg” for “0.18 to 0.32 mg/kg”; how it was run: as §1
[17] = Selectivity ratio of Ki for porcine cerebral cortex 5-HT1A receptor to Ki for human D3 receptor expressed in CHO cell membranes; assay type: cell-based
[18] = Drug uptake in rat brain ventricles at 10 to 15 MBq, iv after 60 mins by phosphorus imaging based autoradiography; assay type: ADME, organism-based, Brain ventricle; settings: in vivo, 1 h
How it was run: (§2)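 Rats injected with the [¹⁸F]-labelled radioligand, alone or co-injected with BP897. Coronal brain sections taken at 60 min p.i. for ex-vivo autoradiography and overlaid with HE-stained sections. Uptake expressed as region of interest-to-background ratio, with control animals compared against BP897 co-injected animals.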

Brain = assay: Drug uptake in rat brain at 10 to 15 MBq, iv after 40 mins by PET imaging method; assay type: ADME, organism-based; settings: in vivo
[19] = Drug uptake in rat brain plexus tissue at 10 to 15 MBq, iv after 60 mins by phosphorus imaging based autoradiography; assay type: ADME, organism-based; settings: in vivo, 1 h; how it was run: as §2
[20] = Drug uptake in rat brain striatum at 10 to 15 MBq, iv after 60 mins by phosphorus imaging based autoradiography; assay type: ADME, organism-based; settings: in vivo, 1 h; how it was run: as §2
[21] = Drug uptake in rat brain calleja islands at 10 to 15 MBq, iv after 60 mins by phosphorus imaging based autoradiography; assay type: ADME, organism-based, Calleja island; settings: in vivo, 1 h; how it was run: as §2
[22] = Drug uptake in rat brain ependyma cell layer at 10 to 15 MBq, iv after 60 mins by phosphorus imaging based autoradiography; assay type: ADME, organism-based; settings: in vivo, 1 h; how it was run: as §2
[23] = Drug uptake in rat brain ventricles at 10 to 15 MBq, iv after 40 mins by PET imaging method; assay type: ADME, organism-based, Brain ventricle; settings: in vivo
[24] = Drug uptake in rat pituitary gland at 10 to 15 MBq, iv after 40 mins pretreated with D3 ligand BP897 by PET imaging method; assay type: ADME, organism-based; settings: in vivo
How it was run: (§3)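 In vivo PET scan of rats given the [¹⁸F]-labelled radioligand. Whole pituitary gland uptake measured at 40 min p.i. as %ID/g, with or without BP897 pretreatment.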

[25] = Drug uptake in rat pituitary gland at 10 to 15 MBq, iv after 40 mins by PET imaging method; assay type: ADME, organism-based; settings: in vivo; how it was run: as §3
Homo sapiens [26] = organism: Homo sapiens; assay: Selectivity ratio of Ki for human D5 receptor expressed in HEK293T cell membranes to Ki for human D3 receptor expressed in CHO cell membranes; assay type: cell-based
Homo sapiens [27] = organism: Homo sapiens; assay: Selectivity ratio of Ki for human 5-HT2A receptor expressed in HEK293T cell membranes to Ki for human D3 receptor expressed in CHO cell membranes; assay type: cell-based
Homo sapiens [28] = organism: Homo sapiens; assay: Selectivity ratio of Ki for human D4 receptor expressed in CHO cell membranes to Ki for human D3 receptor expressed in CHO cell membranes; assay type: cell-based
Homo sapiens [29] = organism: Homo sapiens; assay: Selectivity ratio of Ki for human D1 receptor expressed in HEK293T cell membranes to Ki for human D3 receptor expressed in CHO cell membranes; assay type: cell-based
[30] = tested as the 18F-labelled form

Compound	Ki (D(1B) dopamine receptor) [µM]	Ki [1] [nM]	Ki (D(1A) dopamine receptor) [µM]	Ki (D(2) dopamine receptor [2]) [nM]	Ki (D(2) dopamine receptor [3]) [nM]	Ki (D(4) dopamine receptor) [µM]	Ki [4] [nM]	Ki (D(3) dopamine receptor) [nM]	further results
CN(C)C(=O)N[C@H]1CC[C@H](CCN2CCN(c3cccc(Cl)c3Cl)CC2)CC1 [CARIPRAZINE]	7.9								
O=C(NCCCCN1CC[N+]2(CCOc3ccccc32)CC1)c1cc2ccccn2n1	> 50	900	5.7	4500	6300	> 10	> 10000	200	
O=C(NCCCCN1CCN(c2ccccc2OCCF)CC1)c1cc2ccccn2n1	3.8	6.5	0.86	21	39	0.16	520	0.31	inhibition [5]: Active; Ratio Ki (Homo sapiens [6]; [30]): 68; inhibition [7]: Active; Ratio Ki (Homo sapiens [8]; [30]): 130; inhibition [9]: Active; inhibition [10]: Active
COc1ccccc1N1CCN(CCCCNC(=O)c2cc3ccccn3n2)CC1		10							Activity (Rhesus monkey [11]): 70 - 75%; Activity (Rhesus monkey [12]): <25%; Activity (Rhesus monkey [13]): 80%; Activity (Rhesus monkey [14]): Dose-dependent effect; Activity (Rhesus monkey [15]): 45%; Activity (Rhesus monkey [16]): 30%
CC(C)(C)c1nc(N2CCN(CCCCNC(=O)c3cc4ccccn4n3)CC2)cc(C(F)(F)F)n1	5.7	9800	7.5	200	430	4.7	2700	1.2	Ratio Ki [17]: 8000
O=C(NCCCCN1CCN(c2ccccc2OCC[18F])CC1)c1cc2ccccn2n1								0.31	Drug uptake [18]: Active; Drug uptake (Brain): Active; Drug uptake [19]: Active; Drug uptake [20]: Not Active; Drug uptake [21]: Not Active; Drug uptake [22]: Active; Drug uptake [23]: Active; Drug uptake [24]: Not Active; Drug uptake [25]: 0.394 % ID/g
CC(C)(C)c1nc(N2CCN(CCCCNC(=O)c3cc4ccccc4s3)CC2)cc(C(F)(F)F)n1	> 10	> 50000	> 10	2700	4000	> 10	7100	2.4	Ratio Ki (Homo sapiens [26]): 1000 to 20000; Ratio Ki (Homo sapiens [6]): 1000 to 20000; Ratio Ki (Homo sapiens [8]): 1000 to 20000; Ratio Ki (Homo sapiens [27]): 1000 to 20000; Ratio Ki [17]: 1000 to 20000; Ratio Ki (Homo sapiens [28]): 1000 to 20000; Ratio Ki (Homo sapiens [29]): 1000 to 20000
